The target in assay [1] is T1, Histone deacetylase (Homo sapiens) (UniProt Q13547+O15379+Q9UBN7+Q92769+Q9UQL6+Q8WUI4+Q9BY41+Q96DB2+P56524+Q9UKV0+Q969S8). To be noted: HeLa, at 1 µM.
Assay [2] concerns the target T1, Histone deacetylase (Homo sapiens). To be noted: HeLa, at 0.1 µM.
The target is the same in assay [3]. The assay is described as follows: Inhibition of HDAC in human HeLa cells at 50 uM by fluorescent activity assay. Type of assay: cell-based. A digest of the protocol: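 HDAC activity was measured with a commercial fluorescent kit using Fluor de Lys substrate plus developer. Compounds were dissolved in DMSO and stored at -80 °C. Fluorophore release was read at excitation 335 nm and emission 460 nm. All experiments were run in triplicate.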

Assay [4] shares this target. As to conditions: HeLa, at 10 µM.
The next assay deals with Histone deacetylase. Kind of assay: Inhibition of HDAC in human HeLa cells by fluorescent activity assay. In kind it is cell-based.
The next assay deals with HCT-116. The assay is described as follows: Antiproliferative activity against human HCT116 cells after 5 days by Alamar blue assay. In kind it is functional, cell-based. As to conditions: HCT-116, 120 h.

This is an account of results in ChEMBL document CHEMBL1759961, “Alkyl piperidine and piperazine hydroxamic acids as HDAC inhibitors” (Bioorg Med Chem Lett, 2011).

SMILES strings stand for the structures. pIC50: −log10 of the molar value.

`O=C(CCCCC1CCN(C(=O)NCc2ccccc2)CC1)NO`: the inhibition worked out at 49% in assay [1] and 18% in assay [2].

With `O=C(CCCN1CCN(S(=O)(=O)c2ccccc2)CC1)NO`, the inhibition in assay [3] came to 50%; in assay [4], 30%.

`O=C(CCCN1CCN(S(=O)(=O)Cc2ccccc2)CC1)NO`: the inhibition in assay [3] was 19%; in assay [4], less than 10%.

In the case of `O=C(CCCCN1CCN(S(=O)(=O)Cc2ccccc2)CC1)NO`, the inhibition came to 9% in assay [1] and 4% in assay [2].

At Histone deacetylase, `O=C(CCCC1CCN(C(=O)c2ccccc2)CC1)NO` had an IC50 of 1390 nM. Further, the inhibition in assay [3] is 77%; in assay [2], 11%; in assay [4] it was 69%. The compound also had a negative-log IC50 (pIC50) with HCT-116 of 4.76.

Turning to `O=C(CCC1CCN(S(=O)(=O)Cc2ccccc2)CC1)NO`, the inhibition in assay [1] stood at 33%; in assay [2], 8%.

In the case of `O=C(CCCCC1CCN(C(=O)Nc2ccccc2)CC1)NO`, the values for the inhibition in assay [1] and in assay [2] were 63% and 23%, respectively.

Turning to `O=C(CCN1CCN(S(=O)(=O)Cc2ccccc2)CC1)NO`, the values for the inhibition in assay [3] and in assay [4] were 38% and 1%, respectively.

Turning to `O=C(CC1CCN(S(=O)(=O)Cc2ccccc2)CC1)NO`, the inhibition in assay [3] is 22%; in assay [4], 21%.

Regarding `O=C(CCCC1CCN(C(=O)Nc2ccccc2)CC1)NO`, the inhibition in assay [1] stood at 81%; in assay [2], 53%; in assay [4] it was 86%. Further, the IC50 against Histone deacetylase came to 100 nM. For the same compound, in the assay on HCT-116, the negative logarithm of the IC50 (pIC50) is 6.15.

For the compound `O=C(CCC1CCN(C(=O)c2ccccc2)CC1)NO`, the inhibition in assay [1] stood at 30%; in assay [2] it was 11%.

Take `O=C(CCCCN1CCN(C(=O)c2ccccc2)CC1)NO`: the figures for the inhibition in assay [1] and in assay [2] were 9% and 3%, respectively.

Turning to `O=C(CCCCC1CCN(C(=O)Cc2ccccc2)CC1)NO`, the inhibition in assay [1] is 54%; in assay [2], 11%.

On to `O=C(NO)C1CCN(S(=O)(=O)Cc2ccccc2)CC1`, for which the results for the inhibition in assay [3] and in assay [4] were 33% and 1%, respectively.

For the compound `O=C(CN1CCN(C(=O)Cc2ccccc2)CC1)NO`, the values for the inhibition in assay [3] and in assay [4] were 19% and 6%, respectively.

For `O=C(NO)C1CCN(S(=O)(=O)c2ccccc2)CC1`, the inhibition was 50% in assay [3] and 29% in assay [4].

`O=C(CCCC1CCN(S(=O)(=O)c2ccccc2)CC1)NO` showed a half-maximal inhibitory concentration (IC50) against Histone deacetylase of 540 nM. The pIC50 with HCT-116 was 5.57.

`O=C(CCCC1CCN(C(=O)Cc2ccccc2)CC1)NO`: the inhibition was 72% in assay [1], 85% in assay [3], 36% in assay [2] and 80% in assay [4]. Further, the half-maximal inhibitory concentration (IC50) against Histone deacetylase turned out to be 260 nM. In addition, the pIC50 in the assay with HCT-116 was 5.29.

For the compound `O=C(CC1CCN(S(=O)(=O)c2ccccc2)CC1)NO`, the figures for the inhibition in assay [3] and in assay [4] were 68% and 41%, respectively.

Consider `O=C(CN1CCN(S(=O)(=O)c2ccccc2)CC1)NO`, for which the inhibition is 10% in assay [3] and 3% in assay [4].

For `O=C(CCC1CCN(S(=O)(=O)c2ccccc2)CC1)NO`, the inhibition in assay [1] was 33%; in assay [2] it was 9%.

Take `O=C(CCN1CCN(C(=O)c2ccccc2)CC1)NO`: the inhibition in assay [1] and in assay [2] was 3% in each case.

Turning to `O=C(CCCCC1CCN(S(=O)(=O)c2ccccc2)CC1)NO`, the inhibition in assay [1] amounted to 45%; in assay [2] it was 13%.

Turning to `O=C(CCN1CCN(C(=O)Cc2ccccc2)CC1)NO`, the inhibition in assay [3] came out at 2%; in assay [4], 0%.

On to `O=C(CCCCN1CCN(S(=O)(=O)c2ccccc2)CC1)NO`, for which the inhibition stood at 12% in assay [1] and 9% in assay [2].

Take `O=C(CCCN1CCN(C(=O)c2ccccc2)CC1)NO`: the values for the inhibition in assay [3] and in assay [4] were 30% and 13%, respectively.

For `O=C(CN1CCN(S(=O)(=O)Cc2ccccc2)CC1)NO`, the inhibition in assay [3] was 51%; in assay [4], 16%.

In the case of `O=C(CCCCC1CCN(C(=O)c2ccccc2)CC1)NO`, the inhibition in assay [1] turned out to be 44%; in assay [2], 12%.

With `O=C(NO)C1CCN(C(=O)c2ccccc2)CC1`, the inhibition in assay [3] amounted to 16%; in assay [4], 0%.

In the case of `O=C(CCCC1CCN(C(=O)NCc2ccccc2)CC1)NO`, the inhibition in assay [1] came to 69%; in assay [2] it was 59%; in assay [4], 86%. At Histone deacetylase, this compound came in with an IC50 of 90 nM. The compound further gave a negative logarithm of the IC50 (pIC50) in the assay on HCT-116 of 6.52.

`O=C(CCN1CCN(S(=O)(=O)c2ccccc2)CC1)NO`: the inhibition in assay [3] came to 44%; in assay [4] it was 14%.

`O=C(CCCCN1CCN(C(=O)Cc2ccccc2)CC1)NO`: the inhibition in assay [1] stood at 40%; in assay [2], 19%.

Regarding `O=C(CC1CCN(C(=O)Cc2ccccc2)CC1)NO`, the inhibition amounted to 61% in assay [3] and 39% in assay [4].

On to `O=C(CC1CCN(C(=O)c2ccccc2)CC1)NO`, for which the inhibition amounted to 41% in assay [3] and 7% in assay [4].

For `O=C(CCC1CCN(C(=O)Cc2ccccc2)CC1)NO`, the inhibition in assay [1] is 24%; in assay [2], 2%.

As to `O=C(NO)C1CCN(C(=O)Cc2ccccc2)CC1`, the inhibition is 65% in assay [3] and 33% in assay [4].

`O=C(CCCN1CCN(C(=O)Cc2ccccc2)CC1)NO`: the inhibition stood at 52% in assay [3] and 28% in assay [4].

Regarding `O=C(CCCC1CCN(S(=O)(=O)Cc2ccccc2)CC1)NO`, on Histone deacetylase, the IC50 is 840 nM. Also, the inhibition in assay [3] stood at 77%; in assay [2] it was 12%. For the same compound, the pIC50 in the assay with HCT-116 is 5.49.

As to `O=C(CCCCCC1CCN(C(=O)NCc2ccccc2)CC1)NO`, the inhibition in assay [1] amounted to 62%; in assay [2] it was 20%.

`O=C(CCCCCC1CCN(C(=O)Nc2ccccc2)CC1)NO`: the inhibition is 54% in assay [1] and 16% in assay [2].

Usually inhibition stands for the share of the control response that was lost under treatment. As usually defined, the IC50 is the concentration needed to halve the response being measured. A word on the pIC50: it is −log10 of the IC50, conventionally taken in molar units. Low values mean a large IC50, high ones a small IC50.
